Experimental data reported in PMC2174336 (The Journal of Cell Biology, 2001).
Bridges are numbered along the chain shown (N, C = ends). Where no end group is shown, it is not given here.

What was measured:
THP-1 cells [1] = assay: Inhibition of THP-1 cell adhesion to LLG-C4-GST or LLG-C4 substratum; assay type: cell-based
Procedure, shortened: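 THP-1 cells were mixed in suspension with test peptides at the indicated final concentrations, or with 2.5 mM EDTA. They were then incubated 60 min in wells coated with peptide–GST fusion. Unbound cells were removed by PBS washing and bound cells quantitated by phosphatase assay. Mean of triplicate wells; repeated in two further experiments.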

THP-1 cells [2] = assay: THP-1 cell adhesion to von Willebrand factor; assay type: cell-based; details: data not shown
Procedure, shortened: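 THP-1 cells were incubated 60 min at 37°C in wells coated with von Willebrand factor or fibronectin (2 μg per well, BSA-blocked), with test peptides at the indicated concentrations. Unbound cells were washed off with PBS and bound cells read by phosphatase assay. Triplicate wells.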

αMβ2 integrin [3] = assay: Phage binding to purified αMβ2 integrin; details: phage-displayed peptide; data not shown
THP-1 cells [4] = assay: THP-1 cell adhesion to immobilized peptides or GST fusion proteins; assay type: cell-based; details: 60 min; for THP-1 cell binding to substance coated on microtiter wells: phorbol ester–activated THP-1 cells, phosphatase assay
Procedure, shortened: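 Proteins or synthetic peptides coated at 2 μg per well in TBS unless indicated; polymerised peptide made with 0.25% final glutaraldehyde. Wells blocked with 5% BSA and washed with PBS. Cells were preactivated for 30 min at room temperature in serum-free medium with 50 nM phorbol dibutyrate or 200 μM activating peptide. Then 10^5 cells/well were incubated 60 min at 37°C. Bound cells were read by cellular phosphatase assay.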

αM subunit I domain = assay: LLG-C4-GST binding to purified αM subunit I domain; details: LLG-C4-GST 10 μg/ml; for inhibition of LLG-C4-GST binding to the I domain: peptide 100 μM, triplicate wells
Procedure, shortened: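 The αM I domain was expressed as a GST fusion in E. coli, purified on glutathione beads and released by thrombin cleavage; it was then coated on wells. Peptide–GST fusion or GST at the indicated concentrations (10 μg/ml in methods) was incubated 1 h in 25 mM octylglucoside/TBS/1 mM MnCl2. Bound protein was detected with Eu3+-labelled anti-GST antibodies. Triplicate wells, three experiments.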

T cells = assay: T cell binding to TNF-α-stimulated Eahy926 endothelial cell monolayer; assay type: cell-based; details: peptide 50 μM; 45 min; phosphatase assay; triplicate wells
Procedure, shortened: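 Eahy926 endothelial cells were seeded at 5×10^4/well, grown 3 d, then stimulated 16 h with TNF-α (10 ng/ml). Blood T cells were isolated by Ficoll-Hypaque and nylon wool. T cells (1.5×10^5/well) were bound 30 min at 4°C then 15 min at 37°C, with test or control peptide at 50 μM. Unbound cells were removed by immersing the plate in PBS. Phosphatase assay; triplicate wells.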

THP-1 cells [5] = assay: THP-1 adhesion to A2 domain-deleted von Willebrand factor; assay type: cell-based; details: phosphatase assay; triplicate wells
Procedure, shortened: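 Wild-type or A2-domain-deleted recombinant von Willebrand factor was captured on wells coated with anti-von Willebrand factor antibody D′-D3. THP-1 cells were incubated with competitor peptides at the stated concentrations. Bound cells were read by phosphatase assay, expressed relative to wild-type von Willebrand factor binding (100%). Triplicate wells; similar in two further experiments.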

Jurkat cells = assay: Jurkat cell adhesion to ICAM-1-Fc; assay type: cell-based
THP-1 cells [6] = assay: THP-1 cell migration on fibrinogen-coated Transwell filters; assay type: cell-based; details: 200 μM; 8-μm Transwell; 10% serum; 18 h; n = 6
Procedure, shortened: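 Both faces of 8-μm-pore Transwell filters were coated with fibrinogen or peptide–GST fusion (40 μg/ml; GST control) and blocked with 5% BSA. THP-1 cells (5×10^4) were placed in the upper chamber in 10% serum medium, ± test peptides at 200 μM; the lower chamber held the same medium. After 18 h at 37°C, filters were methanol-fixed and stained with 0.1% toluidine blue. Cells on the lower surface were counted microscopically.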

αMβ2 integrin [7] = assay: LLG-C4-GST binding to immunocaptured αMβ2 integrin; details: integrin immunocaptured with MEM170 or OKM1
Procedure, shortened: (§1)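 Integrins from buffy-coat lysate in 1% octylglucoside/1 mM MnCl2/TBS were captured for 2 h at 4°C on wells coated with subunit antibodies (MEM170, OKM1 or 2E7), then washed five times. Peptide–GST fusion or GST (10 μg/ml; 2 μg/well per legend) bound 1 h in 25 mM octylglucoside/TBS/1 mM MnCl2, ± EDTA. Detection by Eu3+-chelate-labelled anti-GST antibody fluorescence. Repeated three times.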

β2 integrin = assay: LLG-C4-GST binding to integrin immunocaptured with β2 subunit antibody 2E7; details: β2 subunit antibody 2E7 used for immunocapture
Procedure, shortened: as §1

[8] = test system: αXβ2 integrin–transfected L cells; assay: Binding of αXβ2 integrin-transfected L cells to LLG-C4-GST; assay type: cell-based, mouse; details: three experiments in triplicate wells
Procedure, shortened: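 αXβ2-transfected mouse L cells were incubated in wells coated with peptide–GST fusion or GST (2 μg/well, BSA-blocked), 60 min at 37°C, 10^5 cells/well. The β2-blocking antibody 7E4 or EDTA served as competitors. After PBS washing, bound cells were read by phosphatase assay and given as percentage adhesion. Triplicate wells; three experiments.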

[9] = molecular target: β2 integrins of THP-1 cells (adhesion to LLG-C4 substrata)
[10] = molecular target: β2 integrins of THP-1 cells (adhesion to LLG-C4 substrata); remark: listed apart in the source

Molecule: CLLGC (disulfide)
- concentrations at which THP-1 cell adhesion on LLG-C4-GST was readily inhibited (THP-1 cells [1]; LLG-C4-GST substratum, phosphatase assay): ≥ 1 mM
- inhibition of THP-1 binding to von Willebrand factor at 500 μM (THP-1 cells [2]): inhibited

Molecule: CPCFLLGCC (also: bicyclic or more (positions not given here)) [LLG-C4]
- affinity to αMβ2 in phage-binding experiments in comparison to the other clones (αMβ2 integrin [3]): higher affinity
- THP-1 cell binding to substance coated on microtiter wells (THP-1 cells [4]): bound strongly

Molecule: CPCFLLGCC [LLG-C4 (1)]
- inhibition of LLG-C4-GST binding to the I domain (αM subunit I domain): blocked

Molecule: ACDCRGDCFCG (also: bicyclic or more (positions not given here)) [RGD-4C]
- effect on T cell binding to TNF-α–stimulated endothelial cells (T cells): no effect
- effect on THP-1 adhesion to the A2-deleted von Willebrand factor (THP-1 cells [5]): blocked

Molecule: CPCFLLGCC (also: bicyclic or more (positions not given here)) [C(1-9;3-8)]
- THP-1 cell binding to peptide cross-linked with glutaraldehyde (THP-1 cells [4]; peptide coated in presence of glutaraldehyde, 10^5 cells per well): inactive even after the cross-linking
- THP-1 cell binding to substance coated on microtiter wells (THP-1 cells [4]): failed to bind
- fold less active than C(1-8;3-9), THP-1 cell adhesion on LLG-C4-GST (THP-1 cells [1]; relative to C(1-8;3-9)): 20 fold
- inhibition of Jurkat cell adhesion to ICAM-1-Fc (in words) (Jurkat cells): severalfold less active and had hardly any effect
- effect on THP-1 cell migration on fibrinogen (THP-1 cells [6]): inhibited only partially

Molecule: CAAGC (disulfide)
- competition of THP-1 cell adhesion on LLG-C4-GST (in words) (THP-1 cells [1]; LLG-C4-GST substratum): only a weak competitor

Molecule: CPCFLLGCC [LLG-C4 (2)]
- inhibition of LLG-C4-GST binding to the I domain (αM subunit I domain): did not inhibit

Molecule: O=C(O)CN(CCN(CC(=O)O)CC(=O)O)CC(=O)O [EDTA]
- effect of EDTA on LLG-C4-GST binding to αMβ2 integrin (αMβ2 integrin [7]): inhibited the binding
- effect of EDTA on LLG-C4-GST binding to integrin captured with 2E7 (β2 integrin): only partially inhibited
- effect of EDTA on LLG-C4-GST binding to the I domain (αM subunit I domain; EDTA 2.5 mM): blocked the binding
- effect of EDTA on THP-1 binding to LLG-C4-GST (THP-1 cells [1]; EDTA 2.5 mM, phorbol ester–activated cells): abolished the binding
- binding of αXβ2-transfected L cells to LLG-C4-GST, effect of competitor [8]: inhibited

Molecule: CPCFLLGCC (disulfide 1-8, 3-9) [C(1-8;3-9) peptide]
- IC50 of inhibition of THP-1 cell adhesion on LLG-C4-GST (blocks m22 with m1) [9]: 20 µM

Molecule: CLLGC (also: cyclic, type of ring not given here) [CLLGC peptide]
- inhibition of THP-1 cell adhesion on LLG-C4-GST (blocks m22 with m1) [10]: > 1 mM
